According to ChEMBL document CHEMBL1799937, “Streptothricin derivatives from Streptomyces sp. I08A 1776” (J Nat Prod, 2011):
Values after ≈ are worked out from the molar mass of the structure shown.

What was measured:
[1] = tested on: Mycolicibacterium smegmatis; assay: Antibacterial activity against Mycobacterium smegmatis MC2 155 after 24 hrs by broth dilution method; format: functional; conditions: str. MC2 155, 24 h
Procedure, shortened: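 CLSI broth microdilution MIC. Medium: Middlebrook 7H9 broth. Serial 2-fold dilutions give final concentrations of 128 to 0.125 μg/mL. Final inoculum is 1 × 10^5 cfu/mL. Incubation is 24 h at 37 °C. MIC is the lowest concentration with no visible growth. Levofloxacin serves as positive control.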

[2] = tested on: HepG2; assay: Cytotoxicity against human […] cells after 96 hrs by MTT assay; format: functional, cell-based; conditions: HepG2, 96 h
[3] = tested on: Escherichia coli; assay: Antibacterial activity against Escherichia coli ATCC 25922 after 24 hrs by broth dilution method; format: functional; conditions: ATCC 25922, 24 h
Procedure, shortened: (§1)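 CLSI broth microdilution in Mueller-Hinton broth, with levofloxacin as positive control. Final inoculum was 1 × 10^5 cfu/mL. Compounds were tested at final concentrations from 128 to 0.125 μg/mL in 2-fold serial dilutions. Plates were incubated for 24 h at 37 °C. MIC was read as the lowest concentration giving no visible growth.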

[4] = tested on: Candida albicans; assay: Antifungal activity against Candida albicans ATCC 10231 after 24 hrs by broth dilution method; format: functional; conditions: ATCC 10231, 24 h; procedure, shortened: as §1
[5] = tested on: HeLa; assay: Cytotoxicity against human HeLa cells after 96 hrs by MTT assay; format: functional, cell-based
[6] = tested on: Bacillus subtilis; assay: Antibacterial activity against Bacillus subtilis ATCC 6633 after 24 hrs by broth dilution method; format: functional; conditions: ATCC 6633, 24 h; procedure, shortened: as §1
[7] = tested on: Morganella morganii; assay: Antibacterial activity against multidrug-resistant Morganella morganii 07-09 after 24 hrs by broth dilution method; format: functional; conditions: 07-09, 24 h
Procedure, shortened: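 Mueller-Hinton broth microdilution following CLSI. Strains came from ATCC or clinical isolates. Final compound range 128 to 0.125 μg/mL by 2-fold dilution, inoculum 1 × 10^5 cfu/mL final. Incubated 24 h at 37 °C. MIC read as the lowest concentration showing no visible growth. Levofloxacin is the positive control.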

[8] = tested on: Staphylococcus aureus; assay: Antibacterial activity against Staphylococcus aureus ATCC 25923 after 24 hrs by broth dilution method; format: functional; conditions: ATCC 25923, 24 h; procedure, shortened: as §1
[9] = tested on: A549; assay: Cytotoxicity against human A549 cells after 96 hrs by MTT assay; format: functional, cell-based; conditions: A549, 96 h
[10] = tested on: Mycobacterium tuberculosis; assay: Antibacterial activity against Mycobacterium tuberculosis H37Rv after 14 days by broth dilution method; format: functional; conditions: 336 h
Procedure, shortened: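 Broth microdilution per CLSI in Middlebrook 7H9 broth. Compounds run at final 128 to 0.125 μg/mL (2-fold series) against an inoculum of 1 × 10^5 cfu/mL final. Plates incubated 14 days at 37 °C. Endpoint is the lowest concentration without visible growth. Levofloxacin is the positive control.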

[11] = tested on: Enterococcus faecalis; assay: Antibacterial activity against Enterococcus faecalis ATCC 29212 after 24 hrs by broth dilution method; format: functional; conditions: ATCC 29212, 24 h; procedure, shortened: as §1
[12] = tested on: Pseudomonas aeruginosa; assay: Antibacterial activity against Pseudomonas aeruginosa ATCC 27853 after 24 hrs by broth dilution method; format: functional; conditions: ATCC 27853, 24 h; procedure, shortened: as §1

## CC(=O)N[C@@H](CCCN)CC(=O)N[C@@H]1[C@H](O)[C@@H](O)[C@@H](COC(N)=O)O[C@H]1/N=C1\N[C@@H]2[C@H](O)CNC(=O)[C@H]2N1
[1]
  MIC: > 128 µg/mL
[2]
  IC50: > 10 µM
[3]
  MIC: > 128 µg/mL
[4]
  MIC: > 128 µg/mL
[5]
  IC50: > 10 µM
[6]
  MIC: > 128 µg/mL
[7]
  MIC: > 128 µg/mL
[8]
  MIC: > 128 µg/mL
[9]
  IC50: > 10 µM
[10]
  MIC: > 128 µg/mL
[11]
  MIC: > 128 µg/mL
[12]
  MIC: > 128 µg/mL

## CC(=O)N[C@@H](CCCN)CC(=O)N[C@@H]1[C@H](O)[C@@H](O)[C@@H](COC(N)=O)O[C@H]1/N=C1\N[C@H]([C@H](O)CN)[C@@H](C(=O)O)N1
[1]
  MIC: > 128 µg/mL
[2]
  IC50: > 10 µM
[3]
  MIC: > 128 µg/mL
[4]
  MIC: > 128 µg/mL
[5]
  IC50: > 10 µM
[6]
  MIC: > 128 µg/mL
[7]
  MIC: > 128 µg/mL
[8]
  MIC: > 128 µg/mL
[9]
  IC50: > 10 µM
[10]
  MIC: > 128 µg/mL
[11]
  MIC: > 128 µg/mL
[12]
  MIC: > 128 µg/mL

## CC(=O)N[C@@H](CCCN)CC(=O)N[C@@H]1[C@H](O)[C@@H](O)[C@@H](COC(N)=O)O[C@H]1/N=C1\N[C@@H]2[C@H](O)CNC(=O)[C@@H]2N1
[1]
  MIC: > 128 µg/mL
[2]
  IC50: > 10 µM
[3]
  MIC: > 128 µg/mL
[4]
  MIC: > 128 µg/mL
[5]
  IC50: > 10 µM
[6]
  MIC: > 128 µg/mL
[7]
  MIC: > 128 µg/mL
[8]
  MIC: > 128 µg/mL
[9]
  IC50: > 10 µM
[10]
  MIC: > 128 µg/mL
[11]
  MIC: > 128 µg/mL
[12]
  MIC: > 128 µg/mL

## CC(=O)N[C@@H](CCCN)CC(=O)N[C@@H]1[C@H](O)[C@@H](O)[C@@H](COC(N)=O)O[C@@H]1/N=C1\N[C@@H]2[C@H](O)CNC(=O)[C@H]2N1
[1]
  MIC: > 128 µg/mL
[2]
  IC50: > 10 µM
[3]
  MIC: > 128 µg/mL
[4]
  MIC: > 128 µg/mL
[5]
  IC50: > 10 µM
[6]
  MIC: > 128 µg/mL
[7]
  MIC: > 128 µg/mL
[8]
  MIC: > 128 µg/mL
[9]
  IC50: > 10 µM
[10]
  MIC: > 128 µg/mL
[11]
  MIC: > 128 µg/mL
[12]
  MIC: > 128 µg/mL

## NCCC[C@H](N)CC(=O)NCCC[C@H](N)CC(=O)N[C@@H]1[C@H](O)[C@@H](O)[C@@H](COC(N)=O)O[C@H]1/N=C1\N[C@@H]2[C@H](O)CNC(=O)[C@H]2N1
[1]
  MIC: 64 µg/mL (≈ 101 µM)
[2]
  IC50: > 10 µM
[3]
  MIC: > 128 µg/mL
[4]
  MIC: 32 µg/mL (≈ 50.7 µM)
[5]
  IC50: > 10 µM
[6]
  MIC: 16 µg/mL (≈ 25.4 µM)
[7]
  MIC: > 128 µg/mL
[8]
  MIC: > 128 µg/mL
[9]
  IC50: > 10 µM
[10]
  MIC: > 128 µg/mL
[11]
  MIC: > 128 µg/mL
[12]
  MIC: > 128 µg/mL

## CC(=O)N[C@@H](CCCNC(=O)C[C@@H](N)CCCNC(=O)C[C@@H](N)CCCN)CC(=O)N[C@@H]1[C@H](O)[C@@H](OC(N)=O)[C@@H](CO)O[C@H]1NC1=N[C@@H]2C(=O)NC[C@@H](O)[C@H]2N1
[1]
  MIC: > 128 µg/mL
[2]
  IC50: > 10 µM
[3]
  MIC: > 128 µg/mL
[4]
  MIC: > 128 µg/mL
[5]
  IC50: > 10 µM
[6]
  MIC: > 128 µg/mL
[7]
  MIC: > 128 µg/mL
[8]
  MIC: > 128 µg/mL
[9]
  IC50: > 10 µM
[10]
  MIC: > 128 µg/mL
[11]
  MIC: > 128 µg/mL
[12]
  MIC: > 128 µg/mL

## CC(=O)N[C@@H](CCCNC(=O)C[C@@H](N)CCCN)CC(=O)N[C@@H]1[C@H](O)[C@@H](OC(N)=O)[C@@H](CO)O[C@H]1/N=C1\N[C@@H]2[C@H](O)CNC(=O)[C@H]2N1
[1]
  MIC: > 128 µg/mL
[2]
  IC50: > 10 µM
[3]
  MIC: > 128 µg/mL
[4]
  MIC: > 128 µg/mL
[5]
  IC50: > 10 µM
[6]
  MIC: > 128 µg/mL
[7]
  MIC: > 128 µg/mL
[8]
  MIC: > 128 µg/mL
[9]
  IC50: > 10 µM
[10]
  MIC: > 128 µg/mL
[11]
  MIC: > 128 µg/mL
[12]
  MIC: > 128 µg/mL

## C[C@H]1COc2c(N3CCN(C)CC3)c(F)cc3c(=O)c(C(=O)O)cn1c23.C[C@H]1COc2c(N3CCN(C)CC3)c(F)cc3c(=O)c(C(=O)O)cn1c23.O [LEVOFLOXACIN]
[1]
  MIC: 1 µg/mL
[4]
  MIC: > 128 µg/mL
[6]
  MIC: 0.12 µg/mL
[7]
  MIC: 16 µg/mL
[8]
  MIC: 0.12 µg/mL
[10]
  MIC: 0.5 µg/mL
[11]
  MIC: 0.5 µg/mL
[12]
  MIC: 0.25 µg/mL

## NCCC[C@H](N)CC(=O)NCCC[C@H](N)CC(=O)N[C@@H]1[C@H](O)[C@@H](OC(N)=O)[C@@H](CO)O[C@H]1NC1=N[C@@H]2C(=O)NC[C@@H](O)[C@H]2N1 [STREPTOTHRICIN E]
[1]
  MIC: 4 µg/mL (≈ 6.34 µM)
[2]
  IC50: > 10 µM
[3]
  MIC: 16 µg/mL (≈ 25.4 µM)
[4]
  MIC: 1 µg/mL (≈ 1.59 µM)
[5]
  IC50: > 10 µM
[6]
  MIC: 1 µg/mL (≈ 1.59 µM)
[7]
  MIC: 4 µg/mL (≈ 6.34 µM)
[8]
  MIC: 4 µg/mL (≈ 6.34 µM)
[9]
  IC50: > 10 µM
[10]
  MIC: 16 µg/mL (≈ 25.4 µM)
[11]
  MIC: 64 µg/mL (≈ 101 µM)
[12]
  MIC: 64 µg/mL (≈ 101 µM)
